Source: publication PMC3049920 (Journal of immunology (Baltimore, Md. : 1950), 2010)

What was measured:
[1] = system: cellular phospho-tyrosine proteins in Jurkat cells; experiment: Profile of cellular phospho-tyrosine proteins in Jurkat cells; type: cell-based, human; details: 10 min
B16 melanoma tumors = B16 melanoma tumors in C57BL/6 mice; type: in vivo, mouse; details: 12 mg, daily, 5 d/wk, s.c.
[2] = system: IFNγ+ cells in human peripheral blood; experiment: Induction of IFNγ+ cells in human peripheral blood in vitro; type: cell-based; details: 20 µg/ml
Method in brief: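 Whole heparinized blood (0.1 ml) from healthy volunteers was incubated with test agent at 37°C for 4 h. RBCs were lysed with hypotonic buffer (10 mM Tris pH 7.4, 10 mM NaCl), and the WBC pellet was washed and resuspended in RPMI 1640/10% FCS. IFNγ+ cells were quantified by human IFNγ ELISPOT (16 h culture). Values are mean ± SD of duplicates.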

[3] = system: IFNγ+ cells in mouse splenocytes; experiment: Induction of IFNγ+ cells in mouse splenocytes in vitro; type: cell-based; details: optimal dose 20 µg/ml
Method in brief: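 Splenocytes came from female 129 mice, 3–5 weeks old. They were cultured 16 h in RPMI 1640/10% FCS with or without test agent in plates coated with anti-mouse IFNγ antibody. IFNγ+ cells were detected in situ by ELISPOT and counted with an automated reader. Values are mean ± SD of duplicates.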

Row | Molecule | effect on profile of cellular phospho-tyrosine proteins [1] | response of B16 tumors (B16 melanoma tumors) | induction of IFNγ+ cells [2] | maximal increase of IFNγ+ cells [3]
1 | pervanadate [pervanadate (PV)] | marked increases of multiple phosphotyrosine proteins |  |  | 
2 | O.O.O.O.O.O.O.O.O.O=C([O-])[C@@H]1[O][Sb](=[O])([O][Sb]2(=[O])[O][C@H]([C@H](O)CO)[C@H](O)[C@H](C(=O)[O-])[O]2)[O][C@H]([C@H](O)CO)[C@@H]1O.[Na+].[Na+].[Na+] (stereo partly shown) [SSG, sodium stibogluconate] |  | not responsive | ~ 2 fold | ~ 3 fold
